Results as given in ChEMBL document CHEMBL1145217, “Discovery of novel tetrahydroisoquinoline derivatives as potent and selective factor Xa inhibitors” (Bioorg Med Chem Lett, 2005).

Experiments:
[1] = Mean inhibitory concentration against coagulation factor X; n=3
Method in brief: (§1)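 Ki against each protease (factor Xa, thrombin, plasmin, trypsin), obtained from Dixon plots built at two substrate concentrations; mean of n = 3.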

Plasminogen = Plasminogen (Homo sapiens, UniProt P00747); assay: Mean inhibitory concentration against plasmin; n=3; method in brief: as §1
[2] = Maximum concentration in monkey plasma after 10 mg/kg oral administration at 120 min; assay type: ADME, organism-based; parameters: dose 10 mg/kg, route oral; conditions: cercopithecidae
[3] = Mean inhibitory concentration against trypsin; n=3; method in brief: as §1
[4] = Mean inhibitory concentration against thrombin; n=3; method in brief: as §1
[5] = Inhibitory concentration against thrombin (FIIa); n=2
[6] = Inhibitory concentration against coagulation factor X; n=2
[7] = Number of mouse death after 10 mg/kg compound intravenous administration; n=3; assay type: ADME, organism-based; parameters: dose 10 mg/kg, route intravenous; conditions: in vivo
Method in brief: (§2)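 Result recorded as the number of deaths over the number of animals tested.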

[8] = Number of mouse death after 10 mg/kg compound intra venous administration; n=3; assay type: ADME, organism-based; parameters: dose 10 mg/kg; conditions: in vivo, iv; method in brief: as §2
[9] = Number of mouse death after 10 mg/kg compound intravenous administration; NT= not tested; assay type: ADME, organism-based; parameters: dose 10 mg/kg, route intravenous; conditions: in vivo; method in brief: as §2
[10] = biological target: Coagulation factor X (Homo sapiens) (UniProt P00742); conditions: Plasma, at 10 mg/kg
Sequence of Coagulation factor X (Homo sapiens) (P00742 41-179 limits assumed): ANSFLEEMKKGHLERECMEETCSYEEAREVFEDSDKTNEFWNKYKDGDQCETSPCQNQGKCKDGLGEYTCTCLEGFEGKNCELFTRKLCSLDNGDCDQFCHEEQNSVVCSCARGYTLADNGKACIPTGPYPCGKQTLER
Sequence of Coagulation factor X (Homo sapiens) (P00742 235-488 limits assumed): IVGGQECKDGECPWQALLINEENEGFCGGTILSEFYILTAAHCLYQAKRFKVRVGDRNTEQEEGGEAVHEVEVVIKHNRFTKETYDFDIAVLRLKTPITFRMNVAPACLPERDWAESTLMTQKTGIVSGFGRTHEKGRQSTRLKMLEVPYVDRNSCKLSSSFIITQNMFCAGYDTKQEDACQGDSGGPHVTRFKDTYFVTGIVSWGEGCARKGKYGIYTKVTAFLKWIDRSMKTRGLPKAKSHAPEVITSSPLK

Sequence of Plasminogen (P00747 97-580 limits assumed): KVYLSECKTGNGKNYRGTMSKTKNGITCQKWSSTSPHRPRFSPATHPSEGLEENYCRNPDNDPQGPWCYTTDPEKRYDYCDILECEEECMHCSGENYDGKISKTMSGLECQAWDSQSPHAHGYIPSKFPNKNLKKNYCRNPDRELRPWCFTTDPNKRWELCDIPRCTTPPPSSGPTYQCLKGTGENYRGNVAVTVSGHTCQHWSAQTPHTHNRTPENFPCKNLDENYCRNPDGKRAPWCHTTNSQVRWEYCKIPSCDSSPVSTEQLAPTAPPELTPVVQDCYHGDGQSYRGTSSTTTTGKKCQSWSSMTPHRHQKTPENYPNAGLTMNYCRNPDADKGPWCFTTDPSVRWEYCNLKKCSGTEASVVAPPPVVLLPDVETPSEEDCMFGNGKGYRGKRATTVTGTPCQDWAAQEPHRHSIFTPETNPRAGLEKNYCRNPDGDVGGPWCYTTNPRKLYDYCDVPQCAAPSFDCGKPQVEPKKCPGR
Sequence of Plasminogen (P00747 581-810 limits assumed): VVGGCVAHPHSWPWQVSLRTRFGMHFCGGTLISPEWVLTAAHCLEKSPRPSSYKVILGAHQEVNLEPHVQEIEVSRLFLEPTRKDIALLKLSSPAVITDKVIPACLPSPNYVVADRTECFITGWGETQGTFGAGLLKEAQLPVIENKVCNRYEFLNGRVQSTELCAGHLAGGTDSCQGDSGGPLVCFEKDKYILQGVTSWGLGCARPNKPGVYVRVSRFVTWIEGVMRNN

Row | Compound | IC50 [5] [nM] | IC50 [6] [nM] | Mortality [7] | also measured
1 | N=C(N)N1CCc2ccc(OCC3(C(=O)O)CCN(c4ccncc4)CC3)cc2C1.O=S(O)O | – | – | – | Ki [1]: 19 nM; Ki (Plasminogen): 78200 nM; Cmax [2]: 391 ng/mL; Ki [3]: 13600 nM; Ki [4]: > 100000 nM
2 | Cl.Cl.N=C(N)N1CCc2ccc(OCC3CCN(c4ccncc4)CC3)cc2C1 | > 10000 | 60 | 3 | –
3 | Cl.Cl.N=C(N)N1CCc2ccc(OCC3CCN(c4ccnc5ccccc45)CC3)cc2C1 | > 10000 | 400 | 3 | –
4 | CCOC(=O)CCc1cnccc1N1CCC(COc2ccc3c(c2)CN(C(=N)N)CC3)CC1.Cl.Cl | > 10000 | 200 | 3 | –
5 | CC(=N)N1CCC(COc2ccc3c(c2)CN(C(=N)N)CC3)CC1.Cl.Cl | > 10000 | 500 | 3 | –
6 | Cl.Cl.N=C(N)N1CCc2ccc(OCC3(C(=O)O)CCN(c4ccncn4)CC3)cc2C1 | > 10000 | 100 | – | Mortality [8]: 0
7 | N=C(N)N1CCc2ccc(OCC3CCN(Cc4ccccn4)CC3)cc2C1 | > 10000 | 1000 | – | –
8 | Cl.Cl.N=C(N)N1CCc2ccc(OCC3CCN(c4ccncc4CCC(=O)O)CC3)cc2C1 | > 10000 | 200 | – | Mortality [8]: 0
9 | Cl.Cl.Cl.N=C(N)N1CCc2ccc(OCC3CCN(Cc4ccncc4)CC3)cc2C1 | > 10000 | 800 | – | Mortality [9]: 3
10 | N=C(N)N1CCc2ccc(OCC3(C(=O)O)CCN(c4ccncc4)CC3)cc2C1 | – | – | – | inhibition [10]: 41%
11 | CC(=N)N1CCC(Oc2ccc(C(Cc3ccc4cc[n+](C(=N)N)cc4c3)C(=O)O)cc2)C1 (stereo not drawn) | – | – | – | Ki (Plasminogen): 23000 nM; Ki [3]: 620 nM; Ki [4]: > 100000 nM
12 | COC(=O)c1cnccc1N1CCC(COc2ccc3c(c2)CN(C(=N)N)CC3)CC1.Cl.Cl | > 10000 | 200 | 3 | –
13 | Cc1cc(N2CCC(COc3ccc4c(c3)CN(C(=N)N)CC4)(C(=O)O)CC2)ccn1.Cl.Cl | > 10000 | 200 | – | Mortality [8]: 0
14 | Cl.Cl.N=C(N)N1CCc2ccc(OCC3CCN(c4ccncc4C(=O)O)CC3)cc2C1 | > 10000 | 2000 | 0 | –
15 | CCOC(=O)C1(COc2ccc3c(c2)CN(C(=N)N)CC3)CCN(c2ccncc2)CC1.Cl.Cl | > 10000 | 80 | – | Mortality [8]: 3
16 | Cl.Cl.N=C(N)N1CCc2ccc(OCC3(C(=O)O)CCN(c4ccncc4)CC3)cc2C1 | > 10000 | – | – | Mortality [8]: 0
17 | N=C(N)N1CCc2ccc(OCC3CCNCC3)cc2C1 | > 10000 | 3000 | – | –
